# Experimental data as given in ChEMBL document CHEMBL2046414, “Design and optimization of novel (2S,4S,5S)-5-amino-6-(2,2-dimethyl-5-oxo-4-phenylpiperazin-1-yl)-4-hydroxy-2-isopropylhexanamides as renin inhibitors” (Bioorg Med Chem Lett, 2012).
# Positions count from the first letter of the chain named.
# Tests used:
# Renin [1] = target: T1, Renin (Macaca fascicularis, UniProt Q6DLS0); assay: Inhibition of renin in cynomolgus monkey plasma
# T1 sequence (Q6DLS0 whole entry): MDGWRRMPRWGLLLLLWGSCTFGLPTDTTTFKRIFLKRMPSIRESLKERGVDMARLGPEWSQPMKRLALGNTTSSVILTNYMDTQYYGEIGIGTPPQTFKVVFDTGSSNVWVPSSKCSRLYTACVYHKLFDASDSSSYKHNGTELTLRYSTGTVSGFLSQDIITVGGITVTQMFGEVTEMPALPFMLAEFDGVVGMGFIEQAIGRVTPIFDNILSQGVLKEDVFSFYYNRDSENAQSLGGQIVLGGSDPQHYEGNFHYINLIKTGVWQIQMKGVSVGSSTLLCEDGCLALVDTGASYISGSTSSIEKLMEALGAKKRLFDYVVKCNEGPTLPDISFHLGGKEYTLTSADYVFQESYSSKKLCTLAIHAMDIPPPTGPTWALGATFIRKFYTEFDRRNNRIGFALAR
# Renin [2] = target: T2, Renin (Homo sapiens, UniProt P00797); assay: Inhibition of human purified renin
# T2 sequence (P00797 whole entry): T1 sequence (Q6DLS0 whole entry) with A68T, L214I, A235S
# [3] = Metabolic stability in cynomolgus monkey liver microsomes assessed as compound remaining at 1 uM incubated with NADPH generating system measured after 30 mins; type: ADME, Macaca fascicularis, Microsome; conditions: read-out: Stability
# Procedure, shortened: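 Monkey liver microsome stability, high-throughput in-house format: compound incubated at […] with an NADPH-generating system and 0.5 mg/mL microsomal protein at 37 °C.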
# [4] = Volume of distribution at steady state in cynomolgus monkey at 1 mg/kg, iv; type: ADME, organism-based, Macaca fascicularis; design: dose 1 mg/kg, route intravenous; conditions: in vivo, read-out: Vdss
# [5] = Clearance in cynomolgus monkey at 1 mg/kg, iv; type: ADME, organism-based, Macaca fascicularis; design: dose 1 mg/kg, route intravenous; conditions: in vivo
# [6] = Oral bioavailability in cynomolgus monkey at 10 mg/kg; type: ADME, organism-based, Macaca fascicularis; conditions: in vivo
# [7] = AUC (0 to 24 hrs) in cynomolgus monkey at 10 mg/kg, po; conditions: plasma
# [8] = Half life in cynomolgus monkey at 1 mg/kg, iv; type: ADME, organism-based, Macaca fascicularis; design: dose 1 mg/kg, route intravenous; conditions: in vivo
# [9] = Cmax in cynomolgus monkey at 10 mg/kg, po; type: ADME, organism-based, Macaca fascicularis; design: dose 10 mg/kg, route oral; conditions: in vivo
Structure (SMILES),IC50 (Renin [1]),IC50 (Renin [2]),other results
COCCCOc1cccc(N2CCN(CC(N)C(O)CC(C(=O)NCC(C)(C)C(N)=O)C(C)C)CC2=O)c1 (racemic),3000 nM,400 nM,–
Cc1ccccc1N1CC(C)(C)N(C[C@H](N)[C@@H](O)C[C@H](C(=O)NCC(C)(C)C(N)=O)C(C)C)CC1=O,24 nM,1.7 nM,–
CC(C)[C@H](C[C@H](O)[C@@H](N)CN1CC(=O)N(c2cccc(F)c2)CC1(C)C)C(=O)NCC(C)(C)C(N)=O,23 nM,3 nM,–
COc1ccccc1N1CC(C)(C)N(C[C@H](N)[C@@H](O)C[C@H](C(=O)NCC(C)(C)C(N)=O)C(C)C)CC1=O,19 nM,1.9 nM,–
CC(C)[C@H](C[C@H](O)[C@@H](N)CN1CC(=O)N(c2c(F)cccc2F)CC1(C)C)C(=O)NCC(C)(C)C(N)=O,12 nM,2.4 nM,–
CC(C)[C@H](C[C@H](O)[C@@H](N)CN1CC(=O)N(c2cc(F)cc(F)c2)CC1(C)C)C(=O)NCC(C)(C)C(N)=O,90 nM,5.5 nM,–
CC(C)[C@H](C[C@H](O)[C@@H](N)CN1CC(=O)N(c2ccccc2Cl)CC1(C)C)C(=O)NC1CCCCC1,11 nM,1 nM,"remaining at 0.5 h, 1 µM [3]: 17.5%"
CC(C)[C@H](C[C@H](O)[C@@H](N)CN1CC(=O)N(c2ccccc2F)CC1(C)C)C(=O)NCC(C)(C)C(N)=O,30 nM,2.2 nM,–
COCCCOc1ccccc1N1CCN(CC(N)C(O)CC(C(=O)NCC(C)(C)C(N)=O)C(C)C)CC1=O (racemic),2800 nM,–,–
COCCCOc1ccccc1C1CCN(CC(N)C(O)CC(C(=O)NCC(C)(C)C(N)=O)C(C)C)CC1 (racemic),12500 nM,370 nM,–
COc1ccc(Cl)c(N2CC(C)(C)N(C[C@H](N)[C@@H](O)C[C@H](C(=O)NCC(C)(C)C(N)=O)C(C)C)CC2=O)c1,33 nM,2.4 nM,–
CC(C)[C@H](C[C@H](O)[C@@H](N)CN1CC(=O)N(c2ccccc2)CC1(C)C)C(=O)NCC(C)(C)C(N)=O,49 nM,3.1 nM,–
CCCCNC(=O)[C@@H](C[C@H](O)[C@@H](N)CN1CC(=O)N(c2cc(F)ccc2Cl)CC1(C)C)C(C)C.O=C(O)/C=C/C(=O)O,25 nM,2 nM,"Vd [4]: 16.3 L/kg; remaining at 0.5 h, 1 µM [3]: 52.2%; clearance [5]: 14.7 mL/min/kg; bioavailability [6]: 18.5%; AUC(0-t) at 24 h [7]: 2110 ng·h/mL; half-life [8]: 10.8 h; Cmax [9]: 576 ng/mL"
CC(C)[C@H](C[C@H](O)[C@@H](N)CN1CC(=O)N(c2cccc(F)c2F)CC1(C)C)C(=O)NCC(C)(C)C(N)=O,11 nM,2 nM,–
COCCCOc1ccccc1N1CCN(CC(N)C(O)CC(C(=O)NCC(C)(C)C(N)=O)C(C)C)C(C)(C)C1=O (racemic),875 nM,170 nM,–
CC(C)[C@H](C[C@H](O)[C@@H](N)CN1CC(=O)N(c2cc(Cl)ccc2Cl)CC1(C)C)C(=O)NCC(C)(C)C(N)=O,28 nM,2.1 nM,–
CC(C)[C@H](C[C@H](O)[C@@H](N)CN1CC(=O)N(c2cc(F)ccc2F)CC1(C)C)C(=O)NCC(C)(C)C(N)=O,30 nM,2 nM,–
COc1cccc(N2CC(C)(C)N(C[C@H](N)[C@@H](O)C[C@H](C(=O)NCC(C)(C)C(N)=O)C(C)C)CC2=O)c1,58 nM,4.2 nM,–
CC(C)[C@H](C[C@H](O)[C@@H](N)CN1CC(=O)N(c2cccc(Cl)c2)CC1(C)C)C(=O)NCC(C)(C)C(N)=O,25 nM,2.1 nM,–

# These reach a lower IC50 (Renin [1]). Values come first.
IC50 (Renin [1]),IC50 (Renin [2]),Structure (SMILES),other results
2 nM,1 nM,CC[C@H](C)CNC(=O)[C@@H](C[C@H](O)[C@@H](N)CN1CC(=O)N(c2ccccc2Cl)CC1(C)C)C(C)C,"remaining at 0.5 h, 1 µM [3]: 8.4%"
10 nM,3.3 nM,COCCCOc1ccccc1N1CC(C)(C)N(CC(N)C(O)CC(C(=O)NCC(C)(C)C(N)=O)C(C)C)CC1=O (racemic),–
7 nM,2.1 nM,CC(C)[C@H](C[C@H](O)[C@@H](N)CN1CC(=O)N(c2cc(F)ccc2Cl)CC1(C)C)C(=O)NCC(C)(C)C(N)=O,–
7 nM,–,CC(C)[C@H](C[C@H](O)[C@@H](N)CN1CC(=O)N(c2ccccc2Cl)CC1(C)C)C(=O)NCC(C)(C)C(N)=O,–
8 nM,1.4 nM,CC[C@H](C)CNC(=O)[C@@H](C[C@H](O)[C@@H](N)CN1CC(=O)N(c2cc(F)ccc2Cl)CC1(C)C)C(C)C,"remaining at 0.5 h, 1 µM [3]: 1.9%"
5 nM,1.9 nM,CC(C)[C@H](C[C@H](O)[C@@H](N)CN1CC(=O)N(c2cc(F)ccc2Cl)CC1(C)C)C(=O)NC1CCCCC1,"remaining at 0.5 h, 1 µM [3]: 38%"
9.8 nM,1.7 nM,COCCOc1ccccc1N1CC(C)(C)N(C[C@H](N)[C@@H](O)C[C@H](C(=O)NCC(C)(C)C(N)=O)C(C)C)CC1=O,–
6.4 nM,1.4 nM,COCOc1ccccc1N1CC(C)(C)N(C[C@H](N)[C@@H](O)C[C@H](C(=O)NCC(C)(C)C(N)=O)C(C)C)CC1=O,–
9 nM,1 nM,CCCCNC(=O)[C@@H](C[C@H](O)[C@@H](N)CN1CC(=O)N(c2ccccc2Cl)CC1(C)C)C(C)C,"remaining at 0.5 h, 1 µM [3]: 39.2%"
5.3 nM,1.2 nM,COCCCOc1ccccc1N1CC(C)(C)N(C[C@H](N)[C@@H](O)C[C@H](C(=O)NCC(C)(C)C(N)=O)C(C)C)CC1=O,–
